According to ChEMBL document CHEMBL3102848, “Carbamazepine derivatives with P2X4 receptor-blocking activity” (Bioorg Med Chem, 2014):

Columns and labels:
Format in all cases: cell-based
[1] = target: T1, P2X purinoceptor 4 (Homo sapiens) (UniProt Q99571); assay: Antagonist activity at human P2X4 receptor expressed in human 1321N1 cells assessed as inhibition of ATP-induced cytosolic calcium influx at 100 uM preincubated for 30 mins followed by ATP addition by Fluo-4 AM dye-based fluorescence assay
T1 sequence (whole entry): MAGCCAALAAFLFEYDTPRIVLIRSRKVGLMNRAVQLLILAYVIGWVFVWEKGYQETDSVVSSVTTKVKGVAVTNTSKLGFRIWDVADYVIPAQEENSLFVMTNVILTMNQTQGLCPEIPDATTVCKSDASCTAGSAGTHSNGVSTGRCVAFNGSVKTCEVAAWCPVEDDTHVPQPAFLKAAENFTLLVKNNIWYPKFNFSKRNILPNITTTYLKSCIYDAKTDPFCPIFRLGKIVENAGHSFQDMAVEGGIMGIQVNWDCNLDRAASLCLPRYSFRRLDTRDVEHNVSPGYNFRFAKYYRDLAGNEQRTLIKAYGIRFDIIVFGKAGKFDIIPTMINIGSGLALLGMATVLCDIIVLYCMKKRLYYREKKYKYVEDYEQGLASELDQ
How it was run: (§1)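 Human P2X4 stably transfected into 1321N1 astrocytoma cells. Inhibition of ATP-induced calcium influx measured as in earlier work. Compounds were first screened at a single high concentration, chosen according to their solubility.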

[2] = target: T2, P2X purinoceptor 4 (Homo sapiens, UniProt Q99571); assay: Antagonist activity at human P2X4 receptor expressed in human 1321N1 cells assessed as inhibition of ATP-induced cytosolic calcium influx preincubated for 30 mins followed by ATP addition by Fluo-4 AM dye-based fluorescence assay; how it was run: as §1
T2 sequence (Q99571 whole entry): T1 sequence (whole entry)

[3] = target: T1, P2X purinoceptor 4 (Homo sapiens); assay: Antagonist activity at human P2X4 receptor expressed in human 1321N1 cells assessed as inhibition of ATP-induced cytosolic calcium influx at 300 uM preincubated for 30 mins followed by ATP addition by Fluo-4 AM dye-based fluorescence assay; how it was run: as §1
[4] = target: T1, P2X purinoceptor 4 (Homo sapiens); assay: Antagonist activity at human P2X4 receptor expressed in human 1321N1 cells assessed as inhibition of ATP-induced cytosolic calcium influx at 10 uM preincubated for 30 mins followed by ATP addition by Fluo-4 AM dye-based fluorescence assay; how it was run: as §1
[5] = target: T1, P2X purinoceptor 4 (Homo sapiens); assay: Antagonist activity at human P2X4 receptor expressed in human 1321N1 cells assessed as inhibition of ATP-induced cytosolic calcium influx at 20 uM preincubated for 30 mins followed by ATP addition by Fluo-4 AM dye-based fluorescence assay; how it was run: as §1

Compound | inhibition [1] [%] | IC50 [2] [µM] | inhibition [3] [%] | inhibition [4] [%] | inhibition [5] [%]
CN(C)CCN(C)C(=O)N1c2ccccc2C=Cc2ccccc21 | 42 | ≥ 100 | – | – | –
NC(=O)N1c2ccccc2C=Cc2ccc(F)cc21 | -2 | > 100 | – | – | –
NC(=O)N1c2ccccc2C=Cc2cc(F)ccc21 | 11 | > 100 | – | – | –
C1=Cc2ccccc2N(Cc2ccccc2)c2ccccc21 | 34 | > 100 | – | – | –
Cc1ccc2c(c1)N(C(N)=O)c1ccccc1C=C2 | 21 | > 100 | – | – | –
NC(=O)N1c2ccccc2CCc2ccccc21 | 35 | > 100 | – | – | –
COc1ccc2c(c1)N(C(N)=O)c1ccccc1C=C2 | 30 | > 100 | – | – | –
CN(C)C(=O)N1c2ccccc2C=Cc2ccccc21 | 49 | ≥ 100 | – | – | –
O=C(N1CCOCC1)N1c2ccccc2C=Cc2ccccc21 | 50 | ≥ 100 | – | – | –
NC(=O)N1c2ccccc2CC(O)c2ccccc21 (racemic) [LICARBAZEPINE] | 28 | > 100 | – | – | –
CN1CCC(NC(=O)N2c3ccccc3C=Cc3ccccc32)CC1 | 56 | ≥ 100 | – | – | –
O=C(Nc1ccncc1)N1c2ccccc2C=Cc2ccccc21 | 30 | > 100 | – | – | –
NC(=O)N1c2ccccc2C=Cc2ccccc21 [CARBAMAZEPINE] | 35 | > 100 | – | – | –
O=C(N1CCC(O)CC1)N1c2ccccc2C=Cc2ccccc21 | – | > 100 | – | – | –
COC1=Cc2ccccc2N(C(N)=O)c2ccccc21 | 34 | > 100 | – | – | –
CNC(=O)N1c2ccccc2C=Cc2ccccc21 | 47 | ≥ 100 | – | – | –
CCCCNC(=O)N1c2ccccc2C=Cc2ccccc21 | 49 | ≥ 100 | – | – | –
CCOC1Cc2ccccc2N(C(N)=O)c2ccccc21 (racemic) | 17 | > 100 | – | – | –
O=C(N(CCO)CCO)N1c2ccccc2C=Cc2ccccc21 | 2 | > 100 | – | – | –
CC(=O)N1c2ccccc2C=Cc2ccccc21 | 39 | > 100 | – | – | –

The remaining lines, values ahead:

inhibition [1] [%] | IC50 [2] [µM] | inhibition [3] [%] | inhibition [4] [%] | inhibition [5] [%] | Compound
92 | 13.8 | – | – | – | CC(C)(C)NC(=O)N1c2ccccc2C=Cc2ccccc21
58 | 100 | – | – | – | CC(C)COC(=O)N1c2ccccc2C=Cc2ccccc21
75 | 78.9 | – | – | – | O=C(NCc1ccccc1)N1c2ccccc2C=Cc2ccccc21
– | 72.8 | 99 | – | – | NC(=O)N1c2ccccc2C=Cc2ccc(O)cc21
– | > 10 | – | 10 | – | NC(=O)N1c2ccccc2CC(=O)c2ccccc21 [OXCARBAZEPINE]
51 | 100 | – | – | – | COC(=O)N1c2ccccc2C=Cc2ccccc21
91 | 51.4 | – | – | – | NC(=O)N1c2ccccc2C=Cc2c1ccc1ccccc21
83 | 27.4 | – | – | – | COc1ccc(CCNC(=O)N2c3ccccc3C=Cc3ccccc32)cc1
– | > 10 | – | 12 | – | NC(=O)N1c2ccccc2C=C(N)c2ccccc21
– | > 10 | – | 11 | – | NC1CCC(NC(=O)N2c3ccccc3C=Cc3ccccc32)CC1 (stereo not given)
– | 6.02 | – | 73 | – | O=C(OCc1ccccc1)N1c2ccccc2C=Cc2ccccc21
49 | 100 | – | – | – | O=C(Nc1ccccc1)N1c2ccccc2C=Cc2ccccc21
80 | 36.9 | – | – | – | CNC1=Cc2ccccc2N(C(N)=O)c2ccccc21
74 | 30.6 | – | – | – | CC(C)N(C(=O)c1cccc2c1Nc1ccccc1C=C2)C(C)C
54 | 100 | – | – | – | CN(C)CCCNC(=O)N1c2ccccc2C=Cc2ccccc21
107 | 36.2 | – | – | – | O=C(NCCc1ccccc1)N1c2ccccc2C=Cc2ccccc21
– | > 10 | – | 1 | – | NC(=O)N1c2ccccc2C2OC2c2ccccc21 (stereo not given) [CARBAMAZEPINE EPOXIDE]
52 | 100 | – | – | – | CCN(CC)C(=O)N1c2ccccc2C=Cc2ccncc21
39 | 15.3 | – | – | – | CN(C)c1ccc2c(c1)N(C(N)=O)c1ccccc1C=C2
72 | 54.6 | – | – | – | NC(=O)N1c2ccccc2C=Cc2ccc(C(F)(F)F)cc21
– | > 20 | – | – | 25 | CC(=O)O[C@H]1Cc2ccccc2N(C(N)=O)c2ccccc21 [ESLICARBAZEPINE ACETATE]
– | 52.5 | – | – | – | CCN(CC)C(=O)N1c2ccccc2C=Cc2cccc(C(=O)N(C(C)C)C(C)C)c21
75 | 23.3 | – | – | – | O=C(c1ccccc1)N1c2ccccc2C=Cc2ccccc21
– | 146 | 82 | – | – | NC(=O)N1c2ccccc2C=Cc2cc(O)ccc21
47 | 19.2 | – | – | – | CC(C)NC(=O)N1c2ccccc2C=Cc2ccccc21
– | > 20 | – | – | 0 | O=C(NC1CCC(O)CC1)N1c2ccccc2C=Cc2ccccc21 (stereo not given)
